Compound activity: PubChem BioAssay, Sanford-Burnham Center for Chemical Genomics
Sampled rows, rich in hits. Any-hit rate of the full collection: about 1.5%.
EBI2 antag: EBI2 (human) antagonism; EBI2 beta-arrestin recruitment, luminescence, 7a,25-OHC stimulated; inhibition, % at 5 µM; actives 0.81% (n = 360,000); AID 651636; in the data active = inhibition above about 38%;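 note: enzyme fragment complementation signal reports receptor beta-arrestin coupling in cells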
Target sequence (P32249 whole entry, looked up, the tested form may be a part): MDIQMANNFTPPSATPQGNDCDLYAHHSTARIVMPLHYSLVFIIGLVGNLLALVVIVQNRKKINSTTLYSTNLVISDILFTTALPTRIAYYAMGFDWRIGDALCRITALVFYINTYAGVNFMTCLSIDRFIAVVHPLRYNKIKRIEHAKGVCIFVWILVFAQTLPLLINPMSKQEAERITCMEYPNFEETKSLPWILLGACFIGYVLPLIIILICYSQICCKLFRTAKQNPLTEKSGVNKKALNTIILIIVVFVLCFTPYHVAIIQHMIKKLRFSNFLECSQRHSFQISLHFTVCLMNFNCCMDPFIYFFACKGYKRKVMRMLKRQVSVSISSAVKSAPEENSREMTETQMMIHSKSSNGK
CXCR6 block: blocks human CXCR6 beta-arrestin recruitment | CHO-K1 PathHunter CXCR6 beta-arrestin, luminescence | inhibition, % at 20 µM | actives 0.36% (n = 360,000); in the data active = inhibition above about 34%, passing the limit was not always enough;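 note: antagonist mode with CXCL16 agonist at 10 nM final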
APJ agonist: activates the human apelin receptor APJ; CHO-K1 APJ PathHunter beta-arrestin, luminescence; 0% DMSO wells, 100% apelin; activation, % at 20 µM; actives 0.11% (n = 330,000);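 active = activation more than six SD over the plate average, tested at 20 µM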
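Incubation: overnight seeding, 90 min compound at 25 °C, 1 h detection; test system: PathHunter CHO-K1 APJ (AGTRL-1) beta-arrestin reporter cells; amount: 1000 cells/well; doses: one dose, 20 µM compound, 1% DMSO; measured by: beta-gal luminescence; measure: agonist-driven arrestin binding to APJ; benchmarks: negative DMSO alone, positive Apelin-13 at 10 nM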
CCR6 antagonist: blocks CCL20-driven beta-arrestin recruitment at human CCR6; P51684; CHO-K1 CCR6 PathHunter beta-arrestin, luminescence, CCL20-stimulated; inhibition, % at 20 µM; actives 0.49% (n = 340,000); AID 493098;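 active = compounds whose inhibition of the agonist-driven luminescence signal at 20 µM reaches about 50%, limit read from the data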;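 note: cells stimulated with CCL20 at 14 nM final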
iPSC survival up: hiPSC single-cell survival enhancement. actives 0.044% (n = 360,000). ATPlite luminescence; 100% = ROCK inhibitor wells, 0% = DMSO. survival enhancement, % at 20 µM; in the data active = survival enhancement above about 18%;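 note: cells exposed to compounds for 16 hours before the ATP read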
APJ antagonist: blocks the human apelin receptor APJ; CHO-K1 APJ beta-arrestin complementation, luminescence; P35414; actives 0.32% (n = 330,000); AID 2521; inhibition, % at 20 µM;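 active = inhibition above about 40% at 20 µM, limit read from the data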;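 note: cells challenged with 10 nM apelin-13 agonist together with compound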
APJ ag confirm: APJ receptor agonism confirmation; actives 10% (n = 310); shares compounds with APJ agonist; CHO-K1 APJ PathHunter beta-arrestin, luminescence; activation, % at 20 µM;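 active = activation above 40%, taking the highest of four retests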
APJ antag confirm: confirmation of human APJ apelin receptor antagonists; APJ beta-arrestin recruitment, luminescence, antagonist mode; shares compounds with APJ antagonist; AID 2766; actives 66% (n = 950); inhibition, % at 20 µM; in the data active = inhibition above about 50%
Hits are given with their value; n = inactive; x = no result given.

SMILES | EBI2 antag | CXCR6 block | APJ agonist | CCR6 antagonist | iPSC survival up | APJ antagonist | APJ antag confirm | others
CCCCn1c(NS(=O)(=O)c2ccc(C)cc2)c(C(=O)OCC)c2nc3ccccc3nc21 | n | n | n | 58.5 | n | 64.6 | n
CC(C)[C@H]1C(=O)N2CCC[C@H]2[C@]2(O)O[C@](NC(=O)[C@@H]3C=C4c5cccc6[nH]cc(c56)C[C@H]4N(C)C3)(C(C)C)C(=O)N12 | n | n | n | n | n | n | x
CCCCOCCCn1c(N)c(C(=O)OCCOC)c2nc3ccccc3nc21 | n | n | n | n | n | 58.6 | n
CCn1c(O)c(N=Nc2cccc(S(=O)(=O)N3CCOCC3)c2)c(=O)n(CC)c1=S | n | n | n | n | n | n | x
CCOC(=O)CNC(=S)N1CC2C[C@@H](C1)Cn1c2cccc1=O | n | n | n | n | n | n | x
CCN1/C(=C\C=C\C2=[N+](CC)c3ccccc3C2(C)C)C(C)(C)c2ccccc21 | n | 63.0 | n | 60.9 | n | 53.9 | 105.8
CC(C)CCn1c(N)c(C(=O)OCC2CCCO2)c2nc3ccccc3nc21 (stereo not drawn) | n | n | n | n | n | 50.4 | 53.3
COc1ccc(CN2C(=O)NC(=O)/C(=C\c3ccco3)C2=O)cc1 | n | n | 17.8 | n | n | n | x | APJ ag confirm=n
CCCCCn1c(N)c(C(=O)NCc2cccs2)c2nc3ccccc3nc21 | x | x | n | n | x | 44.6 | n
CC12CCCCC1=NC(c1ccc(Br)cc1)N2O (stereo not drawn) | n | n | n | 55.0 | n | 51.3 | n
COc1ccc(C(CNC(=O)CCc2ccsc2)N(C)C)cc1 (stereo not drawn) | n | n | n | n | n | n | x
CCCCCCC(=O)c1c(O)n(-c2ccc(OC)cc2)c(=O)[nH]c1=O (tested in a mixture with another compound) | n | n | n | n | n | n | x
CC1CCCN(CC(=O)c2ccc(Cl)c(Cl)c2)C1 (stereo not drawn) | n | 65.6 | n | 100.7 | n | 121.5 | 158.2
Brc1ccc(C2N3CCCN23)cc1 (stereo not drawn) | n | n | n | n | n | n | x
CN1C[C@H](CO)C=C2c3cccc4[nH]cc(c34)C[C@H]21 | n | n | 16.9 | n | n | n | x | APJ ag confirm=n
O=NN(CCF)C(=O)NC1CCC(=O)NC1=O (stereo not drawn) | n | n | x | x | n | x | x
CCCCn1c(N)c(C(=O)NCc2cccs2)c2nc3ccccc3nc21 | n | n | n | n | n | 49.2 | n
CCCCn1c(N)c(C(=O)OCCOC)c2nc3ccccc3nc21 | n | n | n | n | n | n | x
Brc1ccc2c(c1)CN(CC1CCCCC1)Cc1cnnn1-2 | n | n | x | x | n | x | x
C=C1C(=O)O[C@@H]2C[C@@H](C)[C@@H]3C=CC(=O)[C@@]3(C)[C@@H](O)[C@H]12 | 57.2 | n | n | n | 81.5 | 47.1 | 69.1
CCCCn1c(N)c(C(=O)OCC2CCCO2)c2nc3ccccc3nc21 (stereo not drawn) | n | n | n | n | n | n | x
CCCCn1c(NC(=O)c2ccco2)c(C(=O)OCC)c2nc3ccccc3nc21 | n | n | n | 58.1 | n | 63.5 | 54.9
CCn1c(O)c(N=Nc2ccc(S(=O)(=O)N3CCOCC3)cc2)c(=O)n(CC)c1=S | n | n | n | n | n | 55.9 | 54.8
COC(=O)C1=C(c2ccc(F)cc2OCc2ccccc2)C[C@@H]2CC[C@H]1N2C(=O)NCCc1ccc(F)cc1 | n | n | n | n | n | n | x
COc1ccc(C2=NS(=O)(=O)N(C)C(C(=O)N3CCC4(CC3)OCCO4)=C2)cc1OC | n | n | n | n | n | n | x
O=C(CCCc1ccccc1)NCCc1cnc[nH]1 | n | n | n | n | n | n | x
